By IC50 is commonly meant the point on the concentration scale where inhibition reaches its midpoint. The term inhibition denotes the change of the read-out against control, counted positive when it falls.

This note sets out measurements from ChEMBL document CHEMBL1149392, “PTP-1B inhibitors: cyclopenta[d][1,2]-oxazine derivatives” (Bioorg Med Chem Lett, 2006).

The target in assay [1] is T1, M-phase inducer phosphatase 3 (Homo sapiens, UniProt P30307).
T1 sequence (P30307 whole entry): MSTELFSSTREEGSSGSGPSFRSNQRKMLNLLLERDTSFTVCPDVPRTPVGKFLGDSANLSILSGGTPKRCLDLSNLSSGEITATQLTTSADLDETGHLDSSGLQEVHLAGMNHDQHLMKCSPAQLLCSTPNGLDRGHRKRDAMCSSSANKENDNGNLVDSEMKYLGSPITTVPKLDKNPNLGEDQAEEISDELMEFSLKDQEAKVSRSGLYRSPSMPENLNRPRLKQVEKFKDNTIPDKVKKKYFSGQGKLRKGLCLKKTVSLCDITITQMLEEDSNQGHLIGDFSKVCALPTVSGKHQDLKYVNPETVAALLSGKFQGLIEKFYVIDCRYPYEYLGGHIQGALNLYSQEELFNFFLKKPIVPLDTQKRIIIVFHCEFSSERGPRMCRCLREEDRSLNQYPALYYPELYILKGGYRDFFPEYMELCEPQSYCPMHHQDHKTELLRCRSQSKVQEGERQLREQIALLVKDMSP
Briefly: Inhibitory activity against cdc25C phosphatase. The essentials: (§1)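 Selectivity panel of nine phosphatases, each assayed with fluorescein diphosphate at the same concentration as in the PTP-1B assay (20 μM). IC50 values (μM) reported.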

Assay [2] concerns the target T2, Receptor-type tyrosine-protein phosphatase C (Homo sapiens, UniProt P08575).
T2 sequence (P08575 whole entry): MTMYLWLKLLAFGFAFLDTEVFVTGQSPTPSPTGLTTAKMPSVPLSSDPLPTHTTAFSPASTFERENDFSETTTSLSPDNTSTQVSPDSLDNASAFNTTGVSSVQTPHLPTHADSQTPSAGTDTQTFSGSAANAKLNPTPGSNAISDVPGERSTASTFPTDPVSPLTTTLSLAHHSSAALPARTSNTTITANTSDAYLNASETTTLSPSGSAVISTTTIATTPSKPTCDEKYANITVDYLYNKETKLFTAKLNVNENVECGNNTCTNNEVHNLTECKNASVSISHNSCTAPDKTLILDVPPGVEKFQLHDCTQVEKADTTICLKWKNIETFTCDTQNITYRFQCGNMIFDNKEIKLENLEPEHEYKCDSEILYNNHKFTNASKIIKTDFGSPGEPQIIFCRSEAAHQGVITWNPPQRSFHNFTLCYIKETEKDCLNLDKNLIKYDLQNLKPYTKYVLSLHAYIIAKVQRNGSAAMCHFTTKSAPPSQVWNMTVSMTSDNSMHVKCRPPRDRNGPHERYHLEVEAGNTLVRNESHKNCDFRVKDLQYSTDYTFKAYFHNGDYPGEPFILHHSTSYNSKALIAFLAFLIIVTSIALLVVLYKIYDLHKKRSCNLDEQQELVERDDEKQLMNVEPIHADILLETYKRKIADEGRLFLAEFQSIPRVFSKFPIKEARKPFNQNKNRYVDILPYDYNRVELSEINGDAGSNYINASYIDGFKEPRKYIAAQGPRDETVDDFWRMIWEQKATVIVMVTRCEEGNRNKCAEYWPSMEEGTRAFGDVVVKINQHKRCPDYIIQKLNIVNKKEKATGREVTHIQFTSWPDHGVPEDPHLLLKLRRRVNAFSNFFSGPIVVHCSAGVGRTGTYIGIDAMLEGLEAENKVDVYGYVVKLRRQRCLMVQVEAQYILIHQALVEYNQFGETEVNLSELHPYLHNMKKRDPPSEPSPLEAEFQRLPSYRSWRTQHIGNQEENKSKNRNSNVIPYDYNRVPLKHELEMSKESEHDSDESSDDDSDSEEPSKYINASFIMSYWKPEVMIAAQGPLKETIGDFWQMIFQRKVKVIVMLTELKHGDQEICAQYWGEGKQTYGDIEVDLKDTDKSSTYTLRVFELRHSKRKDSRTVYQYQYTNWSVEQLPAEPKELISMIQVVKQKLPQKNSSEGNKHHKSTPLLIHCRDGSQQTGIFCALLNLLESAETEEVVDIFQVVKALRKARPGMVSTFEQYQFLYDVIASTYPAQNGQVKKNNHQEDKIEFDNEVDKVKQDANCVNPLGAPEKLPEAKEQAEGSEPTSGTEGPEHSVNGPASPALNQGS
Briefly: Inhibitory activity against CD45 phosphatase. The essentials:
as §1

Assay [3] concerns the target Receptor-type tyrosine-protein phosphatase F (Homo sapiens, UniProt P10586). Nature of the assay: Inhibitory activity against LAR protein tyrosine phosphatase. In short, it runs like this: as §1
Assay [4] concerns the target T3, Tyrosine-protein phosphatase non-receptor type 1 (Homo sapiens) (UniProt P18031).
T3 sequence (whole entry): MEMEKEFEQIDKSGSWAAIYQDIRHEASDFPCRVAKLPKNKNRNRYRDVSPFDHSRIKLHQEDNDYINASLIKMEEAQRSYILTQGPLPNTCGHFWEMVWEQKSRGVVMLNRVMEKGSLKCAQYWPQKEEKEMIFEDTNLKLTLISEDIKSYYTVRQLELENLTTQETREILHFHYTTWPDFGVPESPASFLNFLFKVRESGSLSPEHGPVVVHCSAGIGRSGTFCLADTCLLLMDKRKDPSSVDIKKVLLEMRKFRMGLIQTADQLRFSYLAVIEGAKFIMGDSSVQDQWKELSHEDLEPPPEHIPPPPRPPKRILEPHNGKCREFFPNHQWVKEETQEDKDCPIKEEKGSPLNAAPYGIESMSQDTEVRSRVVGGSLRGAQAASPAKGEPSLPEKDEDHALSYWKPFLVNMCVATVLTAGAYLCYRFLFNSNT
Nature of the assay: Inhibitory activity against recombinant human PTP1B at 10 uM.

The target in assay [5] is Tyrosine-protein phosphatase YopH (Yersinia enterocolitica, UniProt P15273). Briefly: Inhibitory activity against YOP protein tyrosine phosphatase. In short, it runs like this:
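Counter-screen against Yop phosphatase within a nine-phosphatase selectivity panel. Fluorescein diphosphate substrate at 20 μM, the same level as in the PTP-1B assay. Potency is reported as IC50 (μM).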

Assay [6] concerns the target T4, M-phase inducer phosphatase 1 (Homo sapiens, UniProt P30304).
T4 sequence (P30304 whole entry): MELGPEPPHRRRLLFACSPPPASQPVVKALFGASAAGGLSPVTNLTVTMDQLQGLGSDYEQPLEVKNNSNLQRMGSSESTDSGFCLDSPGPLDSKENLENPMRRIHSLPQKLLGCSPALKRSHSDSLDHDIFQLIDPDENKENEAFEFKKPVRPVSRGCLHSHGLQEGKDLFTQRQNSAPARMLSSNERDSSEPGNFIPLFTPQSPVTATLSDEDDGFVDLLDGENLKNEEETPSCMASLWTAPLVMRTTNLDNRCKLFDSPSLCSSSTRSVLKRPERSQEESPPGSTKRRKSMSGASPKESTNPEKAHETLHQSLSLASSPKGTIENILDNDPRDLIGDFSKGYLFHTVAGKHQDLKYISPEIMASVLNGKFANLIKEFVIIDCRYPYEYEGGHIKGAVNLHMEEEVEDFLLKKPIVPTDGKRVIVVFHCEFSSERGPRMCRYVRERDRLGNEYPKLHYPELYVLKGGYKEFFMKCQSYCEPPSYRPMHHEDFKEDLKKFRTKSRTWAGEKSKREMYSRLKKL
Briefly: Inhibitory activity against cdc25A phosphatase. In short, it runs like this: as §1

Tyrosine-protein phosphatase YopH, sequence (P15273 whole entry): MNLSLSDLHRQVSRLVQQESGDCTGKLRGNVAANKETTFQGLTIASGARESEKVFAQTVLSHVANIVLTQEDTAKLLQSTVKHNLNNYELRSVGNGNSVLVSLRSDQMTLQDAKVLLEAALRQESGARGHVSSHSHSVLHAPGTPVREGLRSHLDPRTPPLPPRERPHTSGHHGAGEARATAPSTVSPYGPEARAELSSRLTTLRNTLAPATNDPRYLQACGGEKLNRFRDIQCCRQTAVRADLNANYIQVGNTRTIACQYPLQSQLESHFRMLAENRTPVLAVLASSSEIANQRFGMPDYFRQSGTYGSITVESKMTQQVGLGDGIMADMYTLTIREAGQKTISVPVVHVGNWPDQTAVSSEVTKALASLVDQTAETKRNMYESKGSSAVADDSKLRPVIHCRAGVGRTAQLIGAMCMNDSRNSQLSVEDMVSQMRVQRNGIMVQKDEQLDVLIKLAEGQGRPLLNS
Receptor-type tyrosine-protein phosphatase F, sequence (P10586 whole entry): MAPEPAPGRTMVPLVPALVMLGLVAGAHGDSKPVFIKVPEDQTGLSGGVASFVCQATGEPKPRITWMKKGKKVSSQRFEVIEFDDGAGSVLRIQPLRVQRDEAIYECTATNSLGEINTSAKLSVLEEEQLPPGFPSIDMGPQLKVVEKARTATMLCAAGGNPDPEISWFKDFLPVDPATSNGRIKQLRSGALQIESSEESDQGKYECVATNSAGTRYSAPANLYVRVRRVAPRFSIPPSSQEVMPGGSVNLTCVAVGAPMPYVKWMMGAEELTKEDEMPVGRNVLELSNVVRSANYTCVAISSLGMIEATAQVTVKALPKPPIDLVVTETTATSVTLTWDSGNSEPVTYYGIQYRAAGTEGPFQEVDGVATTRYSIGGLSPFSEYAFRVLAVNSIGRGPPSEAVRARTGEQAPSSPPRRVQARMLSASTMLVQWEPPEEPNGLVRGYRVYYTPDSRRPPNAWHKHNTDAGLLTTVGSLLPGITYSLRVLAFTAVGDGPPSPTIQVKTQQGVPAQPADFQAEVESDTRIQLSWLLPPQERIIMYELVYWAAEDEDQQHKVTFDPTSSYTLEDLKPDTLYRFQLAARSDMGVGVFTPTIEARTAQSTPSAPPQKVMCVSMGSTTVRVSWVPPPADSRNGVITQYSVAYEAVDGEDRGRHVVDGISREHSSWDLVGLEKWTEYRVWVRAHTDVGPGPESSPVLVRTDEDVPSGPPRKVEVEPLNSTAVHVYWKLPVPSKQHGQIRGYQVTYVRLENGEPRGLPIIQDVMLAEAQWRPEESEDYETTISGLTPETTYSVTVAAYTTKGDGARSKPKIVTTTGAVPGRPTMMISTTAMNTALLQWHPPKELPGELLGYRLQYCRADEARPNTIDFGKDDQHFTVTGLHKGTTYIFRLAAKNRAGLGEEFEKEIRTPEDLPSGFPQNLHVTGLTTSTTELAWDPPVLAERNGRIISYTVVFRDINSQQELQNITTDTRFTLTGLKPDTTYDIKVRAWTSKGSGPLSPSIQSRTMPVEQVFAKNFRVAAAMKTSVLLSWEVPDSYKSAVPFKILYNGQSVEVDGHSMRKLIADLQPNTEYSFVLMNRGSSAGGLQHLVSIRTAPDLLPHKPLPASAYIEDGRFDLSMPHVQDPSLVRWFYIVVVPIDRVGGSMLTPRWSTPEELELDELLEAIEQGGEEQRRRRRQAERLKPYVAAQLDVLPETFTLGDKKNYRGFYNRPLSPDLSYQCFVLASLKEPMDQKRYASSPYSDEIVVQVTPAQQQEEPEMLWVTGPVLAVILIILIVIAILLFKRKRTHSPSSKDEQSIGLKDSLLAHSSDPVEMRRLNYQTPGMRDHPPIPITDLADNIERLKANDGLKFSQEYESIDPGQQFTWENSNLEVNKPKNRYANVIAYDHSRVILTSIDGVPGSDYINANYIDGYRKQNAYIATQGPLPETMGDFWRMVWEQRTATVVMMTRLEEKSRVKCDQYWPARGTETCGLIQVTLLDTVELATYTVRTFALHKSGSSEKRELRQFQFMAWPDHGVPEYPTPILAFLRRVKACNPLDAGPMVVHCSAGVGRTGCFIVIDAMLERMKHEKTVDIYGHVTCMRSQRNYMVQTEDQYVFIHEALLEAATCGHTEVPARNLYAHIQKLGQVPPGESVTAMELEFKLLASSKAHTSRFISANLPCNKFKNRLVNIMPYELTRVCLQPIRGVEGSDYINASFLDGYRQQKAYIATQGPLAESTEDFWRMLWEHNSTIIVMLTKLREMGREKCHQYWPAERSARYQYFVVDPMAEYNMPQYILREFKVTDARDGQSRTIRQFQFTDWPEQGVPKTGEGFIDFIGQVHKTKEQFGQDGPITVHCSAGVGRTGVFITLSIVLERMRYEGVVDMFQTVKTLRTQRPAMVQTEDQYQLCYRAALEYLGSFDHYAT

As to `NCc1ccc(C(=O)c2ccc3c(-c4ccc(OCC(=O)O)cc4)nocc2-3)cc1`, the IC50 is > 10 µM in assay [1]; 1.23 µM in assay [2]; > 10 µM in assay [3]; 1.19 µM in assay [5]; 10 µM in assay [6]. In assay [4], the inhibition was found to be 97.2%.

On to `CCCCCCCCCCCCCCc1ccc(C(=O)c2ccc3c(-c4ccc(OCC(=O)O)cc4)nocc2-3)cc1`, for which the IC50 in assay [1] turned out to be 2.27 µM; in assay [2] it was 0.15 µM; in assay [3], 0.69 µM; in assay [5], 0.55 µM; in assay [6], 1.33 µM. In assay [4], the inhibition worked out at 101%.

Take `COc1ccc(C(=O)c2ccc3c(-c4ccc(OCC(=O)O)cc4)nocc2-3)cc1`: the IC50 worked out at 61.7 µM in assay [1]; 28.8 µM in assay [2]; 61.7 µM in assay [3]; 5.71 µM in assay [5]; 73.3 µM in assay [6]. The inhibition in assay [4] was found to be 81.5%.
